# Measurements as given in ChEMBL document CHEMBL4699443, “Position of lipidation influences anticancer activity of Smac analogs” (Bioorg Med Chem Lett, 2019).
# The source made the active and inactive calls. No cut-off for these calls is given here. Starred links: 1 amine or outer side, 2 acyl side, 3 side chain; linkers in the order of their positions; H or OH if unused. Non-standard residues stand in square brackets, D forms with d. Residues, ends and D or L forms follow the SMILES beside them. *: point of attachment. Pro(cis-4-OPh) = O=C(O)[C@@H]1C[C@H](Oc2ccccc2)CN1; Phe(3,5-F2) = N[C@@H](Cc1cc(F)cc(F)c1)C(=O)O; Bip = N[C@@H](Cc1ccc(-c2ccccc2)cc1)C(=O)O; Cysteamide = C(CS[*:3])N[*:1]; Tle = CC(C)(C)[C@H](N)C(=O)O; X1 = CCCCCCCCCCCCCCCCCCSCCN*; NMeA = CN[C@@H](C)C(=O)O; X3 = CCCCCCCCCCCCCCCCCC*; Ac4c = NC1(C(=O)O)CCC1
# How the values were obtained:
# Jurkat = test: Antiproliferative activity against human Jurkat cells assessed as growth inhibition after 48 hrs by PrestoBlue dye based fluorescence assay; format: functional, cell-based
# KOPN-8 [1] = test: Antiproliferative activity against human KOPN-8 cells assessed as growth inhibition after 48 hrs by PrestoBlue dye based fluorescence assay; format: functional, cell-based; conditions: KOPN-8, 48 h
# MOLT-4 = test: Antiproliferative activity against human MOLT-4 cells assessed as growth inhibition after 48 hrs by PrestoBlue dye based fluorescence assay; format: functional, cell-based; conditions: MOLT-4, 48 h
# MV4-11 = test: Antiproliferative activity against human MV4-11 cells assessed as growth inhibition after 48 hrs by PrestoBlue dye based fluorescence assay; format: functional, cell-based; conditions: MV4-11, 48 h
# NALM-6 = test: Antiproliferative activity against human NALM6 cells assessed as growth inhibition after 48 hrs by PrestoBlue dye based fluorescence assay; format: functional, cell-based; conditions: NALM-6, 48 h
# [2] = Antiproliferative activity against human CEMTL cells assessed as growth inhibition after 48 hrs by PrestoBlue dye based fluorescence assay; format: functional, cell-based; conditions: CEM-TL
# THP-1 = test: Antiproliferative activity against human THP1 cells assessed as growth inhibition after 48 hrs by PrestoBlue dye based fluorescence assay; format: functional, cell-based; conditions: THP-1, 48 h
# TF-1 = test: Antiproliferative activity against human TF1 cells assessed as growth inhibition after 48 hrs by PrestoBlue dye based fluorescence assay; format: functional, cell-based; conditions: TF-1, 48 h
# KOPN-8 [3] = test: Induction of apoptosis in human KOPN8 cells assessed as viable cells at 10 uM after 24 hrs by AnnexinV/PI-staining based flow cytometry; format: functional; conditions: read-out: Activity
# Procedure, shortened: (§1)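 KOPN-8 cells treated with 1 or 10 μM compound, alone or as an equimolar two-compound mixture. Cultured for a time course, then stained with annexin V and propidium iodide. Read by flow cytometry; populations gated by annexin V/PI staining, including annexin V+/PI+ double positives.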
# KOPN-8 [4] = test: Induction of apoptosis in human KOPN8 cells assessed as early apoptotic cells at 10 uM after 24 hrs by AnnexinV/PI-staining based flow cytometry; format: functional; procedure, shortened: as §1
# KOPN-8 [5] = test: Induction of apoptosis in human KOPN8 cells assessed as late apoptotic cells at 10 uM after 24 hrs by AnnexinV/PI-staining based flow cytometry; format: functional; procedure, shortened: as §1
# KOPN-8 [6] = test: Induction of apoptosis in human KOPN8 cells assessed as necrotic cells at 10 uM after 24 hrs by AnnexinV/PI-staining based flow cytometry; format: functional; procedure, shortened: as §1
# KOPN-8 [7] = test: Induction of apoptosis in human KOPN8 cells assessed as viable cells at 10 uM after 48 hrs by AnnexinV/PI-staining based flow cytometry; format: functional; conditions: read-out: Activity; procedure, shortened: as §1
# KOPN-8 [8] = test: Induction of apoptosis in human KOPN8 cells assessed as early apoptotic cells at 10 uM after 48 hrs by AnnexinV/PI-staining based flow cytometry; format: functional; procedure, shortened: as §1
# KOPN-8 [9] = test: Induction of apoptosis in human KOPN8 cells assessed as late apoptotic cells at 10 uM after 48 hrs by AnnexinV/PI-staining based flow cytometry; format: functional; procedure, shortened: as §1
# KOPN-8 [10] = test: Induction of apoptosis in human KOPN8 cells assessed as necrotic cells at 10 uM after 48 hrs by AnnexinV/PI-staining based flow cytometry; format: functional; procedure, shortened: as §1
# KOPN-8 [11] = test: Induction of apoptosis in human KOPN8 cells assessed as viable cells at 10 uM after 72 hrs by AnnexinV/PI-staining based flow cytometry; format: functional; conditions: read-out: Activity; procedure, shortened: as §1
# KOPN-8 [12] = test: Induction of apoptosis in human KOPN8 cells assessed as early apoptotic cells at 10 uM after 72 hrs by AnnexinV/PI-staining based flow cytometry; format: functional; procedure, shortened: as §1
# KOPN-8 [13] = test: Induction of apoptosis in human KOPN8 cells assessed as late apoptotic cells at 10 uM after 72 hrs by AnnexinV/PI-staining based flow cytometry; format: functional; procedure, shortened: as §1
# KOPN-8 [14] = test: Induction of apoptosis in human KOPN8 cells assessed as necrotic cells at 10 uM after 72 hrs by AnnexinV/PI-staining based flow cytometry; format: functional; procedure, shortened: as §1
# KOPN-8 [15] = test: Induction of apoptosis in human KOPN8 cells assessed as viable cells at 10 uM after 168 hrs by AnnexinV/PI-staining based flow cytometry; format: functional; conditions: read-out: Activity; procedure, shortened: as §1
# KOPN-8 [16] = test: Induction of apoptosis in human KOPN8 cells assessed as early apoptotic cells at 10 uM after 168 hrs by AnnexinV/PI-staining based flow cytometry; format: functional; procedure, shortened: as §1
# KOPN-8 [17] = test: Induction of apoptosis in human KOPN8 cells assessed as late apoptotic cells at 10 uM after 168 hrs by AnnexinV/PI-staining based flow cytometry; format: functional; procedure, shortened: as §1
# KOPN-8 [18] = test: Induction of apoptosis in human KOPN8 cells assessed as necrotic cells at 10 uM after 168 hrs by AnnexinV/PI-staining based flow cytometry; format: functional; procedure, shortened: as §1
# KOPN-8 [19] = test: Induction of apoptosis in human KOPN8 cells assessed as increase in caspase 3/7 activity at 0.1 to 50 uM after 24 hrs by Caspase-glo reagent based microplate reader analysis relative to control; format: functional; conditions: dose microM 0.1-50
# Procedure, shortened: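 MDA-MB-231 or KOPN-8 cells treated at concentrations across 0–50 μM in dose response. Enzymatic activity of caspase-3/7 and caspase-9 measured and expressed as fold increase.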
# KOPN-8 [20] = test: Induction of apoptosis in human KOPN8 cells assessed as increase in caspase 9 activity at 0.1 to 50 uM after 24 hrs by Caspase-glo reagent based microplate reader analysis relative to control; format: functional; conditions: dose microM 0.1-50, time […]
# [21] = Antiproliferative activity against human BTTR cells assessed as growth inhibition after 48 hrs by PrestoBlue dye based fluorescence assay; format: functional, cell-based
# HCC1954 = test: Antiproliferative activity against human HCC1954 cells assessed as growth inhibition after 48 hrs by PrestoBlue dye based fluorescence assay; format: functional, cell-based; conditions: HCC1954, 48 h
# MCF7 = test: Antiproliferative activity against human MCF7 cells assessed as growth inhibition after 48 hrs by PrestoBlue dye based fluorescence assay; format: functional, cell-based; conditions: MCF7, 48 h
# MDA-MB-231 = test: Antiproliferative activity against human MDA-MB-231 cells assessed as growth inhibition after 48 hrs by PrestoBlue dye based fluorescence assay; format: functional, cell-based; conditions: MDA-MB-231, 48 h
# [22] = Antiproliferative activity against human CEM-R cells assessed as growth inhibition after 48 hrs by PrestoBlue dye based fluorescence assay; format: functional, cell-based
# [23] = Antiproliferative activity against human M249 cells assessed as growth inhibition after 48 hrs by PrestoBlue dye based fluorescence assay; format: functional, cell-based; conditions: M249, 48 h
# SK-MEL-28 = test: Antiproliferative activity against human SK-MEL-28 cells assessed as growth inhibition after 48 hrs by PrestoBlue dye based fluorescence assay; format: functional, cell-based; conditions: SK-MEL-28, 48 h
# BXPC-3 = test: Antiproliferative activity against human BxPC3 cells assessed as growth inhibition after 48 hrs by PrestoBlue dye based fluorescence assay; format: functional, cell-based; conditions: BXPC-3, 48 h
# [24] = Antiproliferative activity against human COLO357/FG cells assessed as growth inhibition after 48 hrs by PrestoBlue dye based fluorescence assay; format: functional, cell-based; conditions: COLO 357/FG
# DU-145 = test: Antiproliferative activity against human DU145 cells assessed as growth inhibition after 48 hrs by PrestoBlue dye based fluorescence assay; format: functional, cell-based; conditions: DU-145, 48 h
# VCaP = test: Antiproliferative activity against human VCap cells assessed as growth inhibition after 48 hrs by PrestoBlue dye based fluorescence assay; format: functional, cell-based
# SW480 = test: Antiproliferative activity against human SW480 cells assessed as growth inhibition after 48 hrs by PrestoBlue dye based fluorescence assay; format: functional, cell-based; conditions: SW480, 48 h
# T84 = test: Antiproliferative activity against human T84 cells assessed as growth inhibition after 48 hrs by PrestoBlue dye based fluorescence assay; format: functional, cell-based; conditions: T84, 48 h
# FaDu = test: Antiproliferative activity against human FADU cells assessed as growth inhibition after 48 hrs by PrestoBlue dye based fluorescence assay; format: functional, cell-based
# [25] = Antiproliferative activity against human UM-SCC-5 cells assessed as growth inhibition after 48 hrs by PrestoBlue dye based fluorescence assay; format: functional, cell-based; conditions: UM-SCC-5, 48 h
# [26] = Antiproliferative activity against human UM-SCC-6 cells assessed as growth inhibition after 48 hrs by PrestoBlue dye based fluorescence assay; format: functional, cell-based; conditions: UM-SCC-6, 48 h
structure (smiles),measurement,setting,value
"CCCCCCCCCCCCCCCCCCSCCNC(=O)[C@@H]1CCCN1C(=O)[C@H](CCCNC(=N)N)NC(=O)C1(NC(=O)[C@@H]2CCCN2C(=O)[C@H](Cc2cc(F)cc(F)c2)NC(=O)[C@@H](N)CSCCCCCCCCCCCCCCCCCC)CCC1 (H-C(X3)[Phe(3,5-F2)]P[Ac4c]RP-X1)",EC50,Jurkat,21.7 µM
same,EC50,KOPN-8 [1],1 µM
same,EC50,MOLT-4,6.5 µM
same,EC50,MV4-11,9.2 µM
same,EC50,NALM-6,5.6 µM
same,EC50,[2],5.9 µM
same,EC50,THP-1,9.5 µM
same,EC50,TF-1,4.2 µM
same,viability at 10 µM,KOPN-8 [3],87.7%
same,Activity,KOPN-8 [4],1.09%
same,Activity,KOPN-8 [5],9.22%
same,Activity,KOPN-8 [6],2.04%
same,viability at 10 µM,KOPN-8 [7],87.1%
same,Activity,KOPN-8 [8],1.19%
same,Activity,KOPN-8 [9],9.59%
same,Activity,KOPN-8 [10],2.15%
same,viability at 10 µM,KOPN-8 [11],91.6%
same,Activity,KOPN-8 [12],0.58%
same,Activity,KOPN-8 [13],6.63%
same,Activity,KOPN-8 [14],1.23%
same,viability at 10 µM,KOPN-8 [15],68.2%
same,Activity,KOPN-8 [16],3.81%
same,Activity,KOPN-8 [17],26.4%
same,Activity,KOPN-8 [18],1.59%
same,fold change (FC),KOPN-8 [19],3.6
same,Activity,KOPN-8 [20],inactive
CN[C@@H](C)C(=O)N[C@H](C(=O)N1C[C@@H](Oc2ccccc2)C[C@H]1C(=O)N[C@@H](Cc1ccc(-c2ccccc2)cc1)C(=O)NCCS)C(C)(C)C (H-[NMeA][Tle][Pro(cis-4-OPh)][Bip]-Cysteamide),EC50,[21],9 µM
same,EC50,HCC1954,3.9 µM
same,EC50,MCF7,10.2 µM
same,EC50,MDA-MB-231,6 µM
same,EC50,MOLT-4,2.8 µM
same,EC50,NALM-6,5.3 µM
same,EC50,[22],2.9 µM
same,EC50,[23],6.2 µM
same,EC50,SK-MEL-28,6.1 µM
same,EC50,BXPC-3,4.1 µM
same,EC50,[24],8 µM
same,EC50,DU-145,6.2 µM
same,EC50,VCaP,7 µM
same,EC50,SW480,9.2 µM
same,EC50,T84,6.2 µM
same,EC50,FaDu,3.9 µM
same,EC50,[25],5.9 µM
same,EC50,[26],6 µM
